Assay outcomes from PubChem BioAssay.
Cardiac RTF inh: cardiac RTF calcium desensitization; P19429+P45379; IANBD-labeled cardiac RTF, Ca2+ fluorescence; inhibition, % at 7.15 µM; 340,000 compounds, 0.12% hits; AID 493244;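 active means inhibition above the mean inhibition of all tested compounds plus 3 SD, cut at about 17% in these data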;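 further: assay run at fixed EC70 calcium of 1.6 mM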
Tn7 DDE FP: disrupts Tn7 cyclic peptide binding to fibrin D-Dimer-E complex; inhibition, % at 8.3 µM; P02675; FP displacement of FITC-Tn7 peptide from fibrin DD(E); 0% = median of compound wells per plate; 370,000 compounds, 0.13% hits;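 active means inhibition above the mean of compounds falling within the control limits plus 3 SD of them, cut at about 14% in these data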;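 further: 0% = plate median of compound wells and 100% = 10 µM Aha-Tn7 peptide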
Target sequence (P02675 whole entry, looked up): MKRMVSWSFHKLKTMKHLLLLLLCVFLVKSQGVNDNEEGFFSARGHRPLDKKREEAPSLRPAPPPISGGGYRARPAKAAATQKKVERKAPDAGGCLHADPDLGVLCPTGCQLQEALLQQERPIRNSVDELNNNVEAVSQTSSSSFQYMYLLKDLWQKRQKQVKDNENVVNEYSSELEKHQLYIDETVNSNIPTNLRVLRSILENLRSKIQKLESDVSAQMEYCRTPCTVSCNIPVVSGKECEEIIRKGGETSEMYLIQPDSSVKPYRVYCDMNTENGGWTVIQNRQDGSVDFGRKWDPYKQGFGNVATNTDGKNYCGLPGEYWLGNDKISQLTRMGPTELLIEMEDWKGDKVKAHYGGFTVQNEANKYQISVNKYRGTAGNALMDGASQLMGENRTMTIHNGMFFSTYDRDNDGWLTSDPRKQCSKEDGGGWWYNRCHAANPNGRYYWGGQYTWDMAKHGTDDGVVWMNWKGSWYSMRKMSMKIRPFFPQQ
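system = human fibrin DD(E) protein | quantity = DD(E) 2 µM final | medium = Tris/NaCl/CaCl2 buffer, pH 7.8 | also added = labelled Tn7 tracer, 0.1 µM | compound dosing = single point at 8.3 µM | timing = compound with protein 10 min, then 3 h after probe, room temperature | signal = FP measurement | benchmarks = Aha-Tn7 high control | repeats = one replicate per compound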
CRFBP-R2 block: CRF-BP/CRF-R2 complex antagonism; HEK293 CRF-R2/CRF-BP, CRF-induced calcium fluorescence; inhibition, % at 11.8 µM; 350,000 compounds, 0.59% hits; AID 588475;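 active means inhibition of the ligand-induced calcium signal above about 50% at the single tested concentration, limit read from the data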
Tn6 DDE FP: inhibitors of Tn6 peptide binding to human fibrin DD(E); Fibrin DD(E) TRITC-Tn6 fluorescence polarization displacement; inhibition, % at 8.3 µM; AID 720509; P02675; 370,000 compounds, 0.21% hits;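 active means inhibition above a per-campaign cutoff: mean of compounds within control limits plus 3 SD, cut at about 15% in these data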;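 further: 0% = median of all compound wells on the plate and 100% = blocking peptide control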
cardiac RTF act: increases calcium sensitivity of human cardiac regulated thin filaments; IANBD-labeled TnC RTF fluorescence at EC20 calcium; 0% EC20 calcium, 100% full calcium; activation, % at 7.2 µM; 340,000 compounds, 0.24% hits;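 active means activation above the mean over all tested compounds plus 3 SD, cut at about 30% in these data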;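 further: rise in fluorescence read as greater calcium sensitivity of cardiac thin filaments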
CRFBP-R2 agonist: agonists of human CRF-binding protein/CRF-R2 receptor complex; HEK293 CRF-R2/CRF-BP, calcium dye fluorescence (FLIPR); percent of saturating CRF peptide response; activation, % at 13.2 µM; 350,000 compounds, 0.46% hits; AID 588473;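 active means activation of at least 50%, plus an integration ratio under a set limit after plate pattern correction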;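 further: plate controls were neutral control wells without compound for no effect and CRF at EC100 for full effect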
An asterisk follows results filed as active. In the library only some 1.4% were active in any assay of this set; here they are far more common.

How did O=c1c2cc(C(F)(F)F)ccc2sn1-c1ccccc1 do in these assays?
Tn7 DDE FP: 0.0; CRFBP-R2 block: 44.7; Tn6 DDE FP: -1.0; CRFBP-R2 agonist: 60.8*

Results for CN(C)c1ccc(C(=O)/C=C/c2ccc(Br)cc2)cc1 ?
Cardiac RTF inh: -3.1; Tn7 DDE FP: 0.6; CRFBP-R2 block: 23.8; Tn6 DDE FP: 8.4; cardiac RTF act: 2.1; CRFBP-R2 agonist: 0.9

What do the screens show for `O=c1c2cc(Cl)ccc2nc(-c2ccc(Cl)c(Cl)c2)n1O`?
Cardiac RTF inh: -1.9; Tn7 DDE FP: -3.0; CRFBP-R2 block: -51.3; Tn6 DDE FP: -10.5; cardiac RTF act: 0.4; CRFBP-R2 agonist: 134.9*

What do the screens show for `O=C(NC(=O)c1ccccc1)Nc1ccccn1`?
Cardiac RTF inh: -2.0; Tn7 DDE FP: 10.6; Tn6 DDE FP: 4.2; cardiac RTF act: 4.2

How did COc1ccc(-c2cc(C(=O)NC3CCCC3)c3ccccc3n2)cc1OC do in these assays?
Cardiac RTF inh: -1.3; Tn7 DDE FP: 3.3; CRFBP-R2 block: 96.8*; Tn6 DDE FP: -1.1; cardiac RTF act: 3.6; CRFBP-R2 agonist: 0.7

Results for C[C@@H]1COc2cc(Br)ccc2S(=O)(=O)N1Cc1cn(CCC2OCCCO2)nn1 ?
Tn7 DDE FP: -0.1; Tn6 DDE FP: 0.6

How did O=C(CCNS(=O)(=O)c1ccccc1)OCc1ccc([N+](=O)[O-])cc1 do in these assays?
Tn7 DDE FP: 2.9; CRFBP-R2 block: 4.8; Tn6 DDE FP: -4.2; CRFBP-R2 agonist: -2.0

Results for O=C(C[C@H]1C[C@H](C(=O)N2CCOCC2)[C@@]2(CCC3CCCC3)c3[nH]c4ccc(Cl)cc4c3CCN2C1=O)NCCN1CCOCC1 ?
Cardiac RTF inh: -3.5; Tn7 DDE FP: 6.8; CRFBP-R2 block: -7.6; Tn6 DDE FP: -4.2; cardiac RTF act: -1.0; CRFBP-R2 agonist: 88.4*

What do the screens show for `Clc1ccc(Br)c(-c2nc3ccccc3[nH]2)c1`?
Tn7 DDE FP: -5.1; CRFBP-R2 block: 11.3; Tn6 DDE FP: 4.0; CRFBP-R2 agonist: 0.3

Results for c1cc(C2CCN(Cc3nc(-c4ccc5c(c4)OCO5)no3)CC2)ccn1 ?
Cardiac RTF inh: -7.7; Tn7 DDE FP: 8.3; CRFBP-R2 block: 11.3; Tn6 DDE FP: -7.3; cardiac RTF act: -2.5; CRFBP-R2 agonist: -0.3

Results for COc1ccc(CNC(=O)c2sc3nc(C)c(Cl)c(C)c3c2N)cc1 ?
Tn7 DDE FP: 6.2; Tn6 DDE FP: -7.6

How did Cc1cccc(C)c1NC(=O)COC(=O)c1c2c(nc3ccccc13)/C(=C\c1ccc3c(c1)OCO3)CCC2 do in these assays?
Cardiac RTF inh: -1.9; Tn7 DDE FP: -8.1; CRFBP-R2 block: -56.4; Tn6 DDE FP: -4.7; cardiac RTF act: 6.2; CRFBP-R2 agonist: 95.5*

How did Cc1ccc(S(=O)(=O)Nc2ccc(C(=O)NC3CC3)cc2)cc1 do in these assays?
Cardiac RTF inh: -3.2; Tn7 DDE FP: 5.4; CRFBP-R2 block: 3.0; Tn6 DDE FP: -1.7; cardiac RTF act: -1.7; CRFBP-R2 agonist: 1.0

How did Fc1cc(Cl)cc2ccc(-c3ccccc3)nc12 do in these assays?
Tn7 DDE FP: -8.7; Tn6 DDE FP: -1.3

Results for O=C1C=CC(n2cc(F)c(=O)[nH]c2=O)O1 (stereo not given) ?
Tn7 DDE FP: -2.6; CRFBP-R2 block: 11.3; Tn6 DDE FP: -4.8; CRFBP-R2 agonist: 0.8

What do the screens show for `N#CCc1ccc(OC[C@@H](O)CN2CCC(C(O)(c3ccccc3)c3ccccc3)CC2)cc1`?
Tn7 DDE FP: -3.5; Tn6 DDE FP: 4.2

How did Cc1cc(=O)oc(C)c1C(=O)Nc1ccc2nsnc2c1 do in these assays?
Cardiac RTF inh: 5.7; Tn7 DDE FP: -10.7; CRFBP-R2 block: -4.2; Tn6 DDE FP: 3.0; cardiac RTF act: 3.2; CRFBP-R2 agonist: 1.1

Results for O=[N+]([O-])c1ccc(N/N=C/c2c[nH]c3ccccc23)cc1 ?
Cardiac RTF inh: -17.5; Tn7 DDE FP: 1.1; CRFBP-R2 block: -225.8; Tn6 DDE FP: -19.8; cardiac RTF act: 15.2; CRFBP-R2 agonist: 179.8*

How did COc1ccccc1N1CCN(C2CCCCC2NS(=O)(=O)c2ccc(Cl)cc2)CC1 (stereo not given) do in these assays?
Cardiac RTF inh: -9.6; CRFBP-R2 block: -195.8; cardiac RTF act: -3.9; CRFBP-R2 agonist: 212.3*

Results for Cn1cc(C2=C(c3ccc(Cl)cc3Cl)C(=O)NC2=O)c2ccccc21 ?
Cardiac RTF inh: -49.8; Tn7 DDE FP: 4.0; CRFBP-R2 block: -156.3; Tn6 DDE FP: -6.1; cardiac RTF act: 47.3*; CRFBP-R2 agonist: 144.2*

Results for Cc1ccc(CSC(Nc2ccc(F)cc2)=C(C#N)C#N)cc1 ?
Cardiac RTF inh: -6.0; Tn7 DDE FP: -2.2; CRFBP-R2 block: 71.8*; Tn6 DDE FP: 5.6; cardiac RTF act: 0.5; CRFBP-R2 agonist: 51.0*

What do the screens show for `CCOC(=O)c1cc([N+](=O)[O-])sc1NC(=O)c1ccc(S(=O)(=O)N2CC3(C)CC2CC(C)(C)C3)cc1` (stereo not given)?
Cardiac RTF inh: -11.8; Tn7 DDE FP: 2.7; CRFBP-R2 block: -128.5; Tn6 DDE FP: 3.8; cardiac RTF act: -2.6; CRFBP-R2 agonist: 152.4*

Results for CC1OC(=O)c2cc3ccccc3nc21 (stereo not given) ?
Tn7 DDE FP: 10.6; CRFBP-R2 block: 18.1; Tn6 DDE FP: 7.1; CRFBP-R2 agonist: 2.5

Results for COc1ccc(N2C(=O)C3CC(C)=C(C)CC3C2=O)c(OC)c1 (stereo not given) ?
Cardiac RTF inh: 0.3; Tn7 DDE FP: 0.5; CRFBP-R2 block: 10.2; Tn6 DDE FP: -2.1; cardiac RTF act: 1.1; CRFBP-R2 agonist: -0.1

Results for CN(C)c1ccccc1-c1cc(NC=O)c2ncc(-c3cccc(C(F)(F)F)c3)n2c1 ?
Tn7 DDE FP: -8.2; Tn6 DDE FP: 33.6*

Results for COc1cc(C)ccc1OCc1cc(C(=O)NC(c2ccccn2)C(F)(F)F)no1 (stereo not given) ?
Tn7 DDE FP: -0.6; CRFBP-R2 block: 5.0; Tn6 DDE FP: -3.8; CRFBP-R2 agonist: 2.7

Results for COc1cccc(/C=N/Nc2snc(SC)c2C#N)c1O ?
Cardiac RTF inh: 9.2; Tn7 DDE FP: 10.9; CRFBP-R2 block: 39.5; Tn6 DDE FP: -5.8; cardiac RTF act: 1.4; CRFBP-R2 agonist: 69.3*

What do the screens show for `Cc1ccccc1N1C(=O)c2cccc3c(N(C)CCO)ccc(c23)C1=O`?
Cardiac RTF inh: -152.6; Tn7 DDE FP: 10.8; CRFBP-R2 block: -152.5; Tn6 DDE FP: 4.2; cardiac RTF act: 178.7*; CRFBP-R2 agonist: 158.9*

Results for Cc1nnsc1C(=O)N/N=C/c1ccc2ccccc2c1O ?
Cardiac RTF inh: -11.1; Tn7 DDE FP: -3.7; CRFBP-R2 block: -170.0; Tn6 DDE FP: -5.1; cardiac RTF act: 5.8; CRFBP-R2 agonist: 147.0*
